KCNQ1 block: inhibitors of human KCNQ1 potassium channel | AID 2642 | 1.3% of 310,000 active | CHO-K1 KCNQ1, FluxOR thallium flux fluorescence; hits give high values | B-score at 10 µM;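 active = compounds whose thallium flux B-score, printed positive for inhibition, exceeds three library SD while starting fluorescence stays within three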;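 also: channel opened by potassium depolarization with thallium stimulus after 20 min compound exposure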
hERG rescue: hERG (human) protection from proarrhythmic block; Q12809; CHO-hERG, FluxOR thallium flux, dofetilide IC70 present; activation (rescue from dofetilide block), less the hit threshold, % at 10 µM; 0.51% of 310,000 active; AID 1511;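 active = activation above the mean of controls blocked by dofetilide plus 5 SD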;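 also: thallium influx through hERG after potassium depolarization seen as dye fluorescence rise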
KCNK3 block: human KCNK3 channel inhibition, primary screen. O14649. CHO-KCNK3 thallium flux, FluxOR fluorescence; hits give low values. B-score at 10 µM. 0.84% of 340,000 active. AID 602410;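 active = B-score under library mean minus 4 SD, starting fluorescence ratio at most library mean plus 5 SD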;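 also: more negative B-score means stronger inhibition of thallium flux through KCNK3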
KCNK9 inh: human KCNK9 channel inhibition | B-score at 10 µM | HEK293 KCNK9, FluxOR thallium flux fluorescence; hits give low values | AID 488922 | Q9NPC2 | 1.2% of 310,000 active;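 active = ratio B-score over 3 SD below the library mean, with starting fluorescence within 5 SD of its mean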;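 also: negative B-score means less thallium flux so channel inhibition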
KCNQ1 pot: potentiators or activators of human KCNQ1 potassium channel; P51787; CHO-K1 KCNQ1, thallium flux FluxOR fluorescence; hits give high values; B-score at 10 µM; 0.35% of 310,000 active;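 active = fluorescence ratio B-score, a plate-corrected score, at least three library SD, with initial intensity B-score within 5 SD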
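Material: CHO-K1 cells stably expressing KCNQ1. Medium: assay buffer for compound exposure, DMSO matched across wells. Reagent: K+/Tl+ depolarizing stimulus. Compound dosing: single-concentration screen. Times: 37 °C overnight plating, 90-min dark dye load, 20-min compound pretreatment. Technique: FluxOR Tl+ flux fluorescence.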
KCNQ1 block val: reconfirmed blocker of the human KCNQ1 potassium channel; shares compounds with KCNQ1 block; KCNQ1 cell line, FluxOR thallium flux fluorescence; inhibition, % at 10 µM; 93% of 1,600 active;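 active = primary screen active, with duplicate mean exceeding buffer control mean plus 3 SD of buffer wells, cut at about 28% in these data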
CHO KCNQ1 ctr: activity in parental CHO cells lacking KCNQ1 | shares compounds with KCNQ1 block | parental CHO-K1, FluxOR thallium flux fluorescence ratio; hits give low values; zero means no signal rise above baseline | fluorescence ratio (Tl flux) at 10 µM | 21% of 1,600 active;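 active = mean of duplicate thallium-flux fluorescence ratios in parental host cells more than 5 SD below the buffer control mean, cut at about 0.38 in these data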;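 also: ratio is peak minus minimum fluorescence divided by baseline fluorescence; actives read low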
KCNQ1 APC inh: confirmation of human KCNQ1 potassium channel inhibitors by electrophysiology; AID 624120; shares compounds with KCNQ1 block; KCNQ1-CHO cells, automated patch clamp current; 20% of 490 active; calls only at 10 µM;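 active = KCNQ1 current drop exceeding 3 SD of negative control wells, seen in both duplicate runs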;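 also: steady state current during a 2 s step from -80 to +40 mV; negative values mean current inhibition and positive values mean potentiation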
KCNQ2 inh: rat KCNQ2 inhibition in KCNQ1 inhibitor specificity screen; inhibition, % at 10 µM; 71% of 1,600 active; KCNQ2 cells, FluxOR thallium flux fluorescence; shares compounds with KCNQ1 block;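 active = mean percent inhibition of the KCNQ2 thallium signal more than 5 SD above the buffer-only control wells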;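 also: KCNQ2 expressed in CHO cells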
Target sequence (O88943 whole entry, looked up): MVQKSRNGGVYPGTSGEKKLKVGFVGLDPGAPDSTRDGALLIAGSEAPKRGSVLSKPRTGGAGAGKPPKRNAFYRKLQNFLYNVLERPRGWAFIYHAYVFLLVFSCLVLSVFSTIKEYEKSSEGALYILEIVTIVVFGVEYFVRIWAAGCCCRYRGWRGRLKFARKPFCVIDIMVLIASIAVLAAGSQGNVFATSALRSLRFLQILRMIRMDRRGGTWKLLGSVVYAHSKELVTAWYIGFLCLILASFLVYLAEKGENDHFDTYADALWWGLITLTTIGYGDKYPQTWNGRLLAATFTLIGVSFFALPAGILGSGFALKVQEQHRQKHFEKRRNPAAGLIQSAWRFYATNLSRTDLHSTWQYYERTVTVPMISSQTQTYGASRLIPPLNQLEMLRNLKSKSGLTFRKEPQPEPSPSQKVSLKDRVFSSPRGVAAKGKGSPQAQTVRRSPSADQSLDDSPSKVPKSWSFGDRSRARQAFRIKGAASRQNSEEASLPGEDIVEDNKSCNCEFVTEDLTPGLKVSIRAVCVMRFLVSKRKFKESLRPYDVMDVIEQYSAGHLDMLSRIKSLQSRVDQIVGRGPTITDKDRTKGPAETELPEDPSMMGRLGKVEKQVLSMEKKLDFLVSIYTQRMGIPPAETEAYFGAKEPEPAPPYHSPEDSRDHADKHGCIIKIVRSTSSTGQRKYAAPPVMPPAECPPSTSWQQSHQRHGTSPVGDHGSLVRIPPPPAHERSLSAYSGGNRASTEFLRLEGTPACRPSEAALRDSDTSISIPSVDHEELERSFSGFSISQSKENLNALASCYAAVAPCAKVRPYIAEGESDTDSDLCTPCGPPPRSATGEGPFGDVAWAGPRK
KCNQ1 KCNE1 spec: human KCNQ1/KCNE1 inhibition in KCNQ1 specificity screen; KCNQ1/KCNE1 cells, FluxOR thallium flux fluorescence; 77% of 1,600 active; inhibition, % at 10 µM; shares compounds with KCNQ1 block;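 active = mean percent inhibition of duplicate wells above the buffer-only control mean plus 3 SD of those controls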
Large screens that a line does not name were inactive (follow-up assays come after a bar, where shown). Most compounds without a hit are left out; they make up all but 3.1% or so of the library.

O=C(Nc1nc(-c2cccs2)c(C(=O)C(F)(F)F)s1)c1ccccc1	KCNQ1 block 7 | KCNQ1 block val 25.0 | CHO KCNQ1 ctr inactive | KCNQ2 inh inactive | KCNQ1 KCNE1 spec inactive
O=C(CC1C(=O)N(c2ccccc2)C(=S)N1c1ccccc1)c1ccc(Br)cc1 (configuration not stated)	KCNQ1 block 6 | KCNQ1 block val 65.0 | CHO KCNQ1 ctr inactive | KCNQ2 inh 97.0% | KCNQ1 KCNE1 spec 68.5%
O=C(c1ccc(Cl)nc1)N1CCN(S(=O)(=O)c2ccc(Cl)cc2)CC1	none
CC(C)Cc1c2c([nH]c(=S)c1C#N)CCCC2	none
CCOC(=O)C1=C(C)N=c2s/c(=C\c3ccc(O)c([N+](=O)[O-])c3)c(=O)n2C1c1ccccc1OC (configuration not stated)	KCNQ1 block 18 | KCNQ1 block val 143.5 | CHO KCNQ1 ctr 0.301 | KCNQ2 inh 109.0% | KCNQ1 KCNE1 spec active
Cc1cc(C)c(CSc2ncc(-c3ccc([N+](=O)[O-])cc3)[nH]2)c(C)c1	KCNQ1 block 16 | KCNQ1 block val 140.0 | CHO KCNQ1 ctr inactive | KCNQ1 APC inh inactive | KCNQ2 inh 92.7% | KCNQ1 KCNE1 spec 184.5%
CCc1ccc(C(O)(C(C)C)C(CN2CCOCC2)c2ccccc2)cc1 (configuration not stated)	KCNQ1 block 6 | KCNQ1 block val 65 | CHO KCNQ1 ctr inactive | KCNQ2 inh inactive | KCNQ1 KCNE1 spec 80%
Cc1cc(-c2ccc(S(=O)(=O)N(C)c3ccc(C)c(C)c3)s2)on1	KCNQ1 block 9 | KCNQ1 block val 128.0 | CHO KCNQ1 ctr 0.342 | KCNQ2 inh 142.7% | KCNQ1 KCNE1 spec 150.5%
CCOC(=O)CNC(=O)CN1CCCN(S(=O)(=O)c2ccc(Br)s2)CC1	none (no result: KCNQ1 block, hERG rescue, KCNK9 inh, KCNQ1 pot)
COc1ccc(C(=O)Nc2ccc(N3CCN(C(=O)c4ccccc4C)CC3)cc2)cc1	none
C/C(=N\OCC(=O)Nc1ccccc1C(C)(C)C)c1ccc2c(c1)OCCO2	none
CC(C)N1C(=S)SC(C)(C)C1n1oc(=O)n(-c2cccc(Cl)c2)c1=O (configuration not stated)	none
CCOC(=O)c1cc(C#N)c(Oc2ccccc2)nc1-c1ccccc1	KCNQ1 block 7 | KCNQ1 block val 88.0 | CHO KCNQ1 ctr 0.329 | KCNQ2 inh 112.0% | KCNQ1 KCNE1 spec 96.5%
O=S(=O)(NCCNc1ncc(C(F)(F)F)cc1Cl)C(F)(F)F	KCNQ1 block 6 | KCNQ1 block val 39.5 | CHO KCNQ1 ctr inactive | KCNQ2 inh inactive | KCNQ1 KCNE1 spec inactive
CC1CCC2(CC1)NC(=O)N(CC(=O)N1CCN(S(=O)(=O)c3ccc4c(c3)CCC4)CC1)C2=O (configuration not stated)	none (no result: KCNQ1 block, hERG rescue, KCNK9 inh, KCNQ1 pot)
O=C(O)c1ccc(-c2nc(-c3ccc(Cl)cc3)cs2)cc1	none
CC1C(=O)C(C)C(c2cc(Cl)ccc2O)NC1c1cc(Cl)ccc1O (configuration not stated)	KCNQ1 block 10 | KCNQ1 block val 83.5 | CHO KCNQ1 ctr inactive | KCNQ2 inh 82.7% | KCNQ1 KCNE1 spec 122.5%
O=C(Nc1ccc(F)cc1)c1ccccc1NS(=O)(=O)N1CCCC1	KCNQ1 block 7 | KCNQ1 block val 82.0 | CHO KCNQ1 ctr inactive | KCNQ2 inh 67.3% | KCNQ1 KCNE1 spec inactive
O=C(CCN1CCOCC1)c1ccc2c(c1)OCCO2	KCNQ1 block 8 | KCNQ1 block val 63.5 | CHO KCNQ1 ctr 0.358 | KCNQ2 inh inactive | KCNQ1 KCNE1 spec 60.0%
Cc1cccc(NC(=O)c2ccc(C)c(S(=O)(=O)N3CCCCC3)c2)n1	none
O=C(O)CCCC(=O)N1N=C(c2ccccc2)CC1c1ccc2c(c1)OCO2 (configuration not stated)	none
COc1ccc(NC(=O)CSc2nnc(-c3cccs3)n2N)c(OC)c1	none
COc1cccc(CN2C(=O)NC3(CCCCCC3)C2=O)c1	none
Cc1cc(S(=O)(=O)N2CCN(c3c(C)cccc3C)CC2)ccc1F	KCNQ1 block 8 | KCNQ1 block val 103.0 | CHO KCNQ1 ctr inactive | KCNQ1 APC inh inactive | KCNQ2 inh 81.0% | KCNQ1 KCNE1 spec 136.0%
CS(=O)(=O)c1ncc(Cl)c(C(=O)Nc2ccc(N3CCOCC3)cc2)n1	KCNQ1 block 7 | KCNQ1 block val 73.0 | CHO KCNQ1 ctr inactive | KCNQ2 inh 92.3% | KCNQ1 KCNE1 spec 108.0%
Cc1ccc(-n2cccn2)c(CN2CCCC(C(=O)c3sccc3C)C2)c1 (configuration not stated)	KCNQ1 block 9 | KCNQ1 block val 72.0 | CHO KCNQ1 ctr inactive | KCNQ2 inh 99.0% | KCNQ1 KCNE1 spec 54.5%
O=C(Nc1cccc(Cl)c1)Nc1ccon1	KCNQ1 block 7 | KCNQ1 block val 54.0 | CHO KCNQ1 ctr inactive | KCNQ2 inh inactive | KCNQ1 KCNE1 spec inactive
COc1ccc2oc(=O)cc(-c3cc4cccc(OC)c4o3)c2c1	none
Cc1nc2cc(NCc3ccccc3O)ccc2n1Cc1ccccc1	KCNQ1 block 8 | KCNQ1 block val 50 | CHO KCNQ1 ctr inactive | KCNQ2 inh inactive | KCNQ1 KCNE1 spec 43%
CN(C(=O)c1ccc2c(c1)OCCO2)c1c(N)n(Cc2ccccc2)c(=O)[nH]c1=O	none
CCOC(=O)C1=C(c2ccccc2)OC(N)=C(C#N)C1c1cccnc1 (configuration not stated)	none
CC(=O)/C(=N/Nc1ccc([N+](=O)[O-])cc1)N1CCCc2ccccc21	none
CCCCc1nnc(NC(=O)c2ccc(OCc3c(C)noc3C)cc2)s1	none (no result: KCNQ1 block, hERG rescue, KCNK9 inh, KCNQ1 pot)
COc1ccc(NC(=O)c2ccc(CN3CCN(c4ccccc4)CC3)cc2)cc1	KCNQ1 block 6 | KCNQ1 block val inactive | CHO KCNQ1 ctr inactive | KCNQ2 inh inactive | KCNQ1 KCNE1 spec inactive
Cc1sc(-c2ccccn2)nc1OC(=O)c1ccc(Cl)cc1	none
O=C(Cn1cnc2ccccc21)Nc1ccc(SC(F)F)cc1	KCNQ1 block 7 | KCNQ1 block val 115 | CHO KCNQ1 ctr inactive | KCNQ1 APC inh active | KCNQ2 inh 71% | KCNQ1 KCNE1 spec 58%
